Compound activity: PubChem, The Scripps Research Institute Molecular Screening Center
Compounds with a hit are over-represented: about 3% of the library has one in this group of screens.
Hsp70 activator = switches on Hsp70 transcription; activation, % at 10 µM; HeLa Hsp70 promoter luciferase reporter, luminescence; scaled: vehicle 0, proteasome-inhibitor control 100%; hit rate 0.04% among 200,000; AID 1203;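 active = activation above the mean across all tested compounds plus 3 SD, cutoff set per campaign, cut at about 5.5% in these data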;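 also: 100% = MG132 at 30 µM as the positive control and 0% = DMSO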
NPY-Y1 antag = antagonists of human neuropeptide Y receptor Y1; HEK293-CNG Y1 cells, membrane potential fluorescence; NPY at EC95, then isoproterenol; hit rate 1% among 200,000; P25929; inhibition, % at 3.6 µM;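 active = inhibition above the campaign mean inhibition of all tested compounds plus 3 SD, cut at about 20% in these data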;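 also: 0% = DMSO wells given NPY plus isoproterenol and 100% = isoproterenol alone without NPY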
Target sequence (P25929 whole entry, looked up): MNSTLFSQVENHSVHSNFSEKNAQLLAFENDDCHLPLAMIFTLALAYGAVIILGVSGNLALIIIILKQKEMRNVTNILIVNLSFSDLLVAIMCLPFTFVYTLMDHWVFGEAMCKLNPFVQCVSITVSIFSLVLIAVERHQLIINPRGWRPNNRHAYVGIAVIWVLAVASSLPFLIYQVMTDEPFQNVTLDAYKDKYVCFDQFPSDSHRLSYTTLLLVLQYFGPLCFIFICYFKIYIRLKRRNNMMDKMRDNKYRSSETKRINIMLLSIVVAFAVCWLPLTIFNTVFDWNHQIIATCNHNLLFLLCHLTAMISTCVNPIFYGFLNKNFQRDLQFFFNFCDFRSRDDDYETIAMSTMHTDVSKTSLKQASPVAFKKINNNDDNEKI
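Material: HEK293 cells with Y1 receptor plus CNG channel; times: compound incubation 1 h at room temperature, readout 45 min post-stimulation; signal: fluorescence, membrane potential probe; read-out basis: fluorescence ratio normalized to % inhibition between controls; benchmarks: full-block control isoproterenol-only wells, zero-block control NPY plus isoproterenol wells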
Wee1 degr inh = blocks degradation of human Wee1 kinase; HeLa Luc-Wee1K328M stability, luciferase luminescence; 100% = proteasome inhibitor MG132 effect; reporter increase, % at 5 µM; hit rate 1.2% among 220,000; AID 1321;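 active = activation above the mean of all tested compounds plus 3 SD, set per screening run, cut at about 8.8% in these data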;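 also: cells exposed to compound for 20 h before luminescence read; 0% = DMSO alone and 100% = MG132 at 30 µM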
NPY-Y1 PAM-ag = human NPY-Y1 potentiation or agonism, primary screen; activation, % at 3.6 µM; P25929; NPY-Y1 expressing cells, potentiator/agonist activation; hit rate 0.37% among 220,000; in the data active = activation above about 33%, passing the limit was not always enough;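 also: cells stimulated with NPY at EC10 then isoproterenol at EC100; 0% = low agonist plus stimulus and 100% = saturating agonist plus stimulus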
NPY-Y2 antag = blocks the human neuropeptide Y Y2 receptor; inhibition, % at 2.7 µM; P49146; hit rate 0.99% among 140,000; NPY-Y2 expressing cells, antagonist mode; in the data active = inhibition above about 17%;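 also: 0% = vehicle with agonist challenge and 100% = reference antagonist with challenge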
NPY-Y2 PAM-ag = human NPY-Y2 potentiation or agonism, primary screen; cells expressing NPY-Y2, potentiator/agonist read-out; activation, % at 3.6 µM; hit rate 0.45% among 220,000; in the data active = activation above about 27%;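 also: cells stimulated with NPY near EC25 plus isoproterenol at EC100; 0% = vehicle plus submaximal agonist and 100% = vehicle plus saturating agonist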
* hit, by the source's call; x = not tested or not shown.

SMILES	Hsp70 activator	NPY-Y1 antag	Wee1 degr inh	NPY-Y1 PAM-ag	NPY-Y2 antag	NPY-Y2 PAM-ag
COc1ccc(OC)c(/C=N/NC(=O)c2ccc(Cn3cc([N+](=O)[O-])cn3)o2)c1	0	-3	-2	-1	3	-5
Cc1cc(=O)n2cccc(O)c2n1	0	4	2	5	x	-1
Cc1ccc(C(=O)O/N=C2\CCSc3ccc(C)cc32)cc1	0	23*	-1	-9	21*	-12
COc1ccc(CCNC(=O)C2CCN(Cc3nc(-c4ccccc4F)oc3C)CC2)cc1OC	0	-1	4	-10	4	-13
COc1ccc(NC(=S)NC(C)C(c2ccccc2)N2CCOCC2)cc1 (stereo not given)	0	3	0	11	x	-2
Cc1cccc(OCc2nc(C#N)c(N3CC(C)CC(C)C3)o2)c1 (stereo not given)	0	56*	-1	-37	18*	-26
Cc1ccc(S(=O)(=O)N(C)C)cc1NC(=O)Nc1c(-c2ccccc2)noc1C	x	x	-4	-2	x	-5
CCOC(=O)Nc1nc(-c2ccccc2)c(C(=O)c2ccc(Cl)cc2)s1	0	40*	0	-37	20*	-48
CSc1nc(-c2ccco2)nn1S(=O)(=O)c1ccccc1	0	24*	-1	-39	7	6
CC(C)Oc1cccc(NC(=O)c2cnccc2C(F)(F)F)c1	x	x	1	14	x	-16
COC(=O)c1cc(Cl)c(NC(=O)Cc2ccccc2)cc1OC	0	-2	2	-18	x	-5
Cc1ccc(NC(=O)c2sc3nc(CCl)[nH]c(=O)c3c2C)c(C)c1	0	1	16*	9	x	-2
CCC(C)NS(=O)(=O)c1ccc(S(=O)(=O)N(CCc2ccc(OC)c(OC)c2)Cc2cccs2)cc1 (stereo not given)	0	35*	2	-90	31*	-25
Cc1ccc(NC(=O)CCn2c(=S)oc3ccccc32)cc1	0	-3	2	-1	x	-14
Cc1cc(C)cc(NC(=S)NCc2ccc(S(N)(=O)=O)cc2)c1	0	0	-1	5	x	0
CC(C)CN(C(=O)COC(=O)c1c(Cl)ccc(Cl)c1Cl)C1CCS(=O)(=O)C1 (stereo not given)	0	-2	8.8*	26	x	5
CC(C)(C)C(=O)Nc1cccc2[nH]ncc12	0	9	-3	10	x	4
CC(CO)Nc1nc(SCc2ccccc2)nc2sc3c(c12)CCC3 (stereo not given)	0	10	0	-20	-1	0
NC(=O)COC(=O)c1ccc(-c2ccc(O)cc2)cc1	x	x	9.8*	6	x	1
O=C(Nc1nc2c(s1)CN(Cc1ccccc1)CC2)c1cccc(S(=O)(=O)N2CCc3ccccc32)c1	0	-10	12*	9	-2	13
CCOC(=O)C1(CCOc2ccccc2)CCN(Cc2ccncc2)CC1	0	1	1	6	x	3
Cc1c(C(=O)NCC2COc3ccccc3O2)oc2ccc(S(=O)(=O)N3CCOCC3)cc12 (stereo not given)	0	-4	9.1*	35	0	32
COC(=O)[C@H]1C[C@@H]1[C@H](NC(=O)c1cnccn1)c1ccccc1	0	2	5	23	1	84*
CCc1ccc(NCc2nc3ccccc3c(=O)[nH]2)cc1	0	0	0	-9	-1	-8
C=CCN1C(=O)C(CC(=O)Nc2ccccc2)SC1=Nc1ccc(S(N)(=O)=O)cc1 (stereo not given)	0	1	-4	1	2	1
CCOc1ccc(N2C(=O)CC(N3CCN(c4ccccc4F)CC3)C2=O)cc1 (stereo not given)	0	-1	14*	-10	2	7
CCCCOc1ccc(C(=O)O)cc1	0	6	-3	-14	5	-8
COCCCN(C(=S)NC(=O)c1ccc(C(C)(C)C)cc1)c1c(N)n(Cc2ccccc2)c(=O)[nH]c1=O	0	-1	-1	11	1	1
